Reference: ChEMBL document CHEMBL4138104, “Indole carboxylic acid esters of melampomagnolide B are potent anticancer agents against both hematological and solid tumor cells” (Eur J Med Chem, 2017)

Legend:
[1] = test system: MDA-MB-231; experiment: Growth inhibition of human MDA-MB-231/ATCC cells incubated for 48 hrs by sulforhodamine B assay; type: functional; settings: MDA-MB-231, 48 h
Procedure, shortened: (§1)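 NCI-60 screen. Compounds were dosed at five concentrations spanning 10^-4 to 10^-8 M for 48 h at 37 °C. Cells were TCA-fixed, stained with 0.4% SRB and read at 515 nm against time-zero and vehicle controls. GI50 is the concentration giving a 50% reduction in net protein increase.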

[2] = test system: Hs-578T; experiment: Growth inhibition of human Hs 578T cells incubated for 48 hrs by sulforhodamine B assay; type: functional; procedure, shortened: as §1
[3] = test system: HOP-62; experiment: Growth inhibition of human HOP62 cells incubated for 48 hrs by sulforhodamine B assay; type: functional; settings: HOP-62, 48 h; procedure, shortened: as §1
[4] = test system: PC-3; experiment: Growth inhibition of human PC3 cells incubated for 48 hrs by sulforhodamine B assay; type: functional; settings: PC-3, 48 h; procedure, shortened: as §1
[5] = test system: NCI-H522; experiment: Growth inhibition of human NCI-H522 cells incubated for 48 hrs by sulforhodamine B assay; type: functional; settings: NCI-H522, 48 h; procedure, shortened: as §1
[6] = test system: TK-10; experiment: Growth inhibition of human TK10 cells incubated for 48 hrs by sulforhodamine B assay; type: functional; settings: TK-10, 48 h
Procedure, shortened: (§2)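 NCI-60 screen run at NCI. Cells grown in RPMI medium with 5% FBS and 2 mM L-glutamine, plated at 5,000–40,000 cells/well, and preincubated 24 h at 37 °C. Time-zero plates were TCA-fixed. Compounds came from DMSO stocks and were tested at five concentrations from 10^-4 to 10^-8 M for 48 h. Cells were then TCA-fixed, stained with 0.4% SRB, and OD read at 515 nm. GI50 is the concentration giving a 50% reduction in net protein increase versus control.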

[7] = test system: MDA-MB-435; experiment: Growth inhibition of human MDA-MB-435 cells incubated for 48 hrs by sulforhodamine B assay; type: functional; settings: MDA-MB-435, 48 h; procedure, shortened: as §1
[8] = test system: DU-145; experiment: Growth inhibition of human DU145 cells incubated for 48 hrs by sulforhodamine B assay; type: functional; settings: DU-145, 48 h; procedure, shortened: as §1
[9] = test system: SK-MEL-5; experiment: Growth inhibition of human SK-MEL-5 cells incubated for 48 hrs by sulforhodamine B assay; type: functional; settings: SK-MEL-5, 48 h; procedure, shortened: as §1
[10] = test system: M14; experiment: Growth inhibition of human M14 cells incubated for 48 hrs by sulforhodamine B assay; type: functional; settings: M14, 48 h; procedure, shortened: as §1
[11] = test system: T47D; experiment: Growth inhibition of human T47D cells incubated for 48 hrs by sulforhodamine B assay; type: functional; procedure, shortened: as §2
[12] = test system: IGROV-1; experiment: Growth inhibition of human IGROV1 cells incubated for 48 hrs by sulforhodamine B assay; type: functional; settings: IGROV-1, 48 h; procedure, shortened: as §1
[13] = test system: SR; experiment: Growth inhibition of human SR cells incubated for 48 hrs by sulforhodamine B assay; type: functional; procedure, shortened: as §2
[14] = test system: SNB-75; experiment: Growth inhibition of human SNB75 cells incubated for 48 hrs by sulforhodamine B assay; type: functional; settings: SNB-75, 48 h; procedure, shortened: as §2
[15] = Potency index, ratio of melampomagnolide-B EC50 to compound EC50 for human M9-ENL1 cells; type: functional
Procedure, shortened: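 M9-ENL1 AML cells, derived by MLL-ENL transduction of human blood cells, were plated at 10^6 cells/mL in alpha-MEM with 5% human plasma, 20% FBS, SCF, IL-3, IL-7 and FLT3 ligand. Exposure was 24 h. Non-apoptotic (Annexin V/7-AAD double-negative) fraction was normalized to vehicle, in triplicate, to give EC50. PTL and MMB were run as reference controls.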

[16] = test system: EKVX; experiment: Growth inhibition of human EKVX cells incubated for 48 hrs by sulforhodamine B assay; type: functional; procedure, shortened: as §1
[17] = test system: BT-549; experiment: Growth inhibition of human BT549 cells incubated for 48 hrs by sulforhodamine B assay; type: functional; settings: BT-549, 48 h; procedure, shortened: as §1
[18] = test system: OVCAR-4; experiment: Growth inhibition of human OVCAR4 cells incubated for 48 hrs by sulforhodamine B assay; type: functional; settings: OVCAR-4, 48 h; procedure, shortened: as §1
[19] = test system: 786-0; experiment: Growth inhibition of human 786-0 cells incubated for 48 hrs by sulforhodamine B assay; type: functional; settings: 786-0, 48 h; procedure, shortened: as §1
[20] = test system: OVCAR-3; experiment: Growth inhibition of human OVCAR3 cells incubated for 48 hrs by sulforhodamine B assay; type: functional; settings: OVCAR-3, 48 h; procedure, shortened: as §1
[21] = test system: COLO 205; experiment: Growth inhibition of human COLO205 cells incubated for 48 hrs by sulforhodamine B assay; type: functional; settings: COLO 205, 48 h; procedure, shortened: as §1
[22] = test system: SK-MEL-2; experiment: Growth inhibition of human SK-MEL-2 cells incubated for 48 hrs by sulforhodamine B assay; type: functional; settings: SK-MEL-2, 48 h; procedure, shortened: as §1
[23] = test system: MDA-MB-468; experiment: Growth inhibition of human MDA-MB-468 cells incubated for 48 hrs by sulforhodamine B assay; type: functional; settings: MDA-MB-468, 48 h; procedure, shortened: as §1
[24] = Induction of apoptosis in AML03 cells isolated from acute myelogenous leukemia patient after 24 hrs by annexin V/7-AAD/propidium iodide staining-based flow cytometric method; type: functional, cell-based; settings: Homo sapiens
Procedure, shortened: (§3)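 Primary AML specimens from consenting patients were Ficoll-separated and some were cryopreserved. Cells were held 1 h in serum-free IMDM with 20% BIT 9500, LDL and beta-mercaptoethanol before drug. Drugs were diluted from DMSO stock into PBS, final DMSO ≤0.5%. Dosing was 0.5–10 μM for 24 h. Annexin V/7-AAD flow cytometry scored double-negative (non-apoptotic) cells, normalized to vehicle, in triplicate, and EC50 came from dose-response curves.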

[25] = test system: CAKI-1; experiment: Growth inhibition of human Caki1 cells incubated for 48 hrs by sulforhodamine B assay; type: functional; settings: CAKI-1, 48 h; procedure, shortened: as §1
[26] = test system: ACHN; experiment: Growth inhibition of human ACHN cells incubated for 48 hrs by sulforhodamine B assay; type: functional; procedure, shortened: as §1
[27] = Induction of apoptosis in AML04 cells isolated from acute myelogenous leukemia patient after 24 hrs by annexin V/7-AAD/propidium iodide staining-based flow cytometric method; type: functional, cell-based; settings: Homo sapiens; procedure, shortened: as §3
[28] = Induction of apoptosis in AML02 cells isolated from acute myelogenous leukemia patient after 24 hrs by annexin V/7-AAD/propidium iodide staining-based flow cytometric method; type: functional, cell-based; settings: Homo sapiens; procedure, shortened: as §3
[29] = Induction of apoptosis in AML01 cells isolated from acute myelogenous leukemia patient after 24 hrs by annexin V/7-AAD/propidium iodide staining-based flow cytometric method; type: functional, cell-based; settings: Homo sapiens, AML01, 24 h; procedure, shortened: as §3

SMILES | GI50 [1] [nM] | GI50 [2] [nM] | GI50 [3] [nM] | GI50 [4] [nM] | GI50 [5] [nM] | GI50 [6] [nM] | GI50 [7] [nM] | GI50 [8] [nM] | GI50 [9] [nM] | GI50 [10] [nM] | GI50 [11] [nM] | GI50 [12] [nM] | Ratio IC50 [15] | GI50 [16] [nM] | GI50 [17] [nM] | GI50 [18] [nM] | GI50 [19] [nM] | GI50 [20] [nM] | GI50 [21] [nM] | GI50 [22] [nM] | other results
C=C1C(=O)O[C@@H]2[C@H]3O[C@]3(C)CC/C=C(/COC(=O)CCCc3c[nH]c4ccccc34)CC[C@@H]12 | 1780 | 3190 | 6540 | 1920 | 1570 | 1640 | 1730 | 1670 | 1740 | 1660 | 2170 | 1630 | 2 - 20 | 2020 | 1370 | 1660 | 1600 | 1530 | 1860 | 1960 | GI50 [13]: 1730 nM; GI50 [14]: 12600 nM; GI50 [23]: 1760 nM
C=C1C(=O)O[C@@H]2[C@H]3O[C@]3(C)CC/C=C(/COC(=O)c3cc4cc(OC)ccc4[nH]3)CC[C@@H]12 | 1580 | 3090 | 1640 | 1830 | 700 | 1280 | 620 | 1030 | 1740 | 1270 | 1300 | 1480 | 2 - 20 | 1500 | 1060 | 1630 | 1270 | 930 | 1180 | 1600 | EC50 [24]: 2200 nM; GI50 [25]: 1710 nM; GI50 [26]: 810 nM; EC50 [27]: 3300 nM; EC50 [28]: 3300 nM; EC50 [29]: 3000 nM; GI50 [23]: 1130 nM
C=C1C(=O)O[C@@H]2[C@H]3O[C@]3(C)CC/C=C(/COC(=O)c3c[nH]c4ccccc34)CC[C@@H]12 | 190 | 610 | 820 | 380 | 190 | 280 | 240 | 380 | 200 | 220 | 400 | 250 | 2 - 20 | 310 | 170 | 250 | 320 | 200 | 240 | 230 | GI50 [13]: 280 nM; GI50 [14]: 200 nM; GI50 [26]: 210 nM; GI50 [23]: 190 nM
C=C1C(=O)O[C@@H]2[C@H]3O[C@]3(C)CC/C=C(/COC(=O)c3cc4ccccc4o3)CC[C@@H]12 | 1640 | 2910 | 2480 | 1760 | 680 | 3010 | 1430 | 1180 | 1520 | 1430 | 1350 | 1390 | 2 - 20 | 2020 | 1480 | 1560 | 1810 | 480 | 1550 | 1770 | GI50 [13]: 1150 nM; GI50 [14]: 1340 nM; GI50 [26]: 1440 nM; GI50 [23]: 1500 nM
